The values that follow come from ChEMBL document CHEMBL1177721, “Cytotoxicity of artesunic acid homo- and heterodimer molecules toward sensitive and multidrug-resistant CCRF-CEM leukemia cells” (J Med Chem, 2010).

Each structure is given as a SMILES string. pIC50: −log10 of the molar value. The source made the active and inactive calls. The rule behind the calls is not given here.

Common to all, as to type: functional, cell-based
For assay [1], the system named is ADR5000 cell line. The experiment in a line: Induction of apoptosis in human CEM/ADR5000 cells at 2 ug/mL after 48 hrs using propidium iodide staining by flow cytometry. Background: Flow cytometry measures light scatter and fluorescence of single cells or particles in a stream.
Assay [2] relates to ADR5000 cell line. The experiment in a line: Cell cycle arrest in human CEM/ADR5000 cells assessed as accumulation at G0/G1 phase 1 ug/ml after 48 hrs using propidium iodide staining by flow cytometry.
For another assay, the system named is CCRF-CEM. The experiment in a line: Cytotoxicity against human CCRF-CEM by XTT assay. A digest of the protocol: (§1)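 XTT (tetrazolium cleavage by cellular dehydrogenases to formazan) read on plate reader. Cells kept in RPMI-1640 with 10% heat-inactivated FCS, 1% penicillin/streptomycin, 37 °C, 5% CO2. CEM/ADR5000 pulsed with 5000 ng/mL doxorubicin for 3 days every other week to keep P-glycoprotein overexpression. IC50 from dose-response curves, mean ± SD of two to three independent experiments, three parallel measurements each.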

Assay [3] concerns ADR5000 cell line. The experiment in a line: Increase in ROS generation in human CEM/ADR5000 cells at 0 001 ug/ml after 24 hrs using 2',7'-dichlorodihydrofluoresceine diacetate staining by flow cytometry. A digest of the protocol: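 Intracellular ROS measured by H2DCFDA staining and flow cytometry. Cells at 5 × 10^5 cells/mL exposed to a range of concentrations, sampled at 6, 24, 48 and 72 h. Fluorescence histograms overlaid on untreated controls. Levels normalised to the median of three nontreated controls.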

The test system of assay [4] is ADR5000 cell line. The experiment in a line: Cytotoxicity against human CEM/ADR5000 by XTT assay. A digest of the protocol:
as §1
(Tetrazolium dyes change colour on reduction, which living cells bring about.)

Assay [5] deals with ADR5000 cell line. Briefly: Cell cycle arrest in human CEM/ADR5000 cells assessed as accumulation at G0/G1 phase 10 ug/ml after 48 hrs using propidium iodide staining by flow cytometry. A digest of the protocol: (§2)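 Nicoletti assay: cells were stained with propidium iodide and read by flow cytometry, counting 10 000 cells per sample. Cells were grown in RPMI-1640 with 10% heat-inactivated FCS and 1% penicillin/streptomycin at 37 °C under 5% CO2. To keep P-glycoprotein overexpressed, CEM/ADR5000 cells were given 5000 ng/mL doxorubicin for 3 days every other week.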

The subject of assay [6] is ADR5000 cell line. The experiment in a line: Increase in ROS generation in human CEM/ADR5000 cells at 0 01 ug/ml after 72 hrs using 2',7'-dichlorodihydrofluoresceine diacetate staining by flow cytometry.
Assay [7] deals with ADR5000 cell line. Briefly: Cell cycle arrest in human CEM/ADR5000 cells assessed as accumulation at G2/M phase 0.01 ug/ml after 48 hrs using propidium iodide staining by flow cytometry. A digest of the protocol: as §2
In assay [8] the test system is ADR5000 cell line. Briefly: Increase in ROS generation in human CEM/ADR5000 cells at 1 ug/ml after 6 hrs 2',7'-dichlorodihydrofluoresceine diacetate staining by flow cytometry.
Assay [9] has as its system ADR5000 cell line. The experiment in a line: Induction of apoptosis in human CEM/ADR5000 cells at 1 ug/mL after 24 hrs using propidium iodide staining by flow cytometry. A digest of the protocol: as §2

Usually pIC50 stands for −log10 of the IC50, conventionally taken in molar units. The low end stands for a high IC50, the high end for a low IC50. `C[C@H]1[C@H](OC(=O)CCC(=O)NCCCNC(=O)CCC(=O)O[C@@H]2O[C@@H]3O[C@@]4(C)CC[C@H]5[C@H](C)CC[C@@H]([C@H]2C)[C@@]35OO4)O[C@@H]2O[C@@]3(C)CC[C@H]4[C@H](C)CC[C@@H]1[C@@]24OO3`: the result in the assay on ADR5000 cell line [1], with ADR5000 cell line [2] and in the assay with ADR5000 cell line [3] was Active. The values for the pIC50 in the assay with CCRF-CEM and in the assay with ADR5000 cell line [4] were 5.92 and 6.70, respectively.
Turning to `C=C(C)[C@@H]1CC[C@]2(COC(C)=O)CC[C@]3(C)[C@H](CC[C@@H]4[C@@]5(C)CC[C@H](OC(=O)CCC(=O)O[C@@H]6O[C@@H]7O[C@@]8(C)CC[C@H]9[C@H](C)CC[C@@H]([C@H]6C)[C@@]79OO8)C(C)(C)[C@@H]5CC[C@]43C)[C@@H]12`, the pIC50 with CCRF-CEM is 4.50; with ADR5000 cell line [4] it was 4.68.
As to `C=C(C)[C@@H]1CC[C@]2(COC(=O)CCC(=O)O[C@@H]3O[C@@H]4O[C@@]5(C)CC[C@H]6[C@H](C)CC[C@@H]([C@H]3C)[C@@]46OO5)CC[C@]3(C)[C@H](CC[C@@H]4[C@@]5(C)CC[C@H](O)C(C)(C)[C@@H]5CC[C@]43C)[C@@H]12`, the pIC50 with CCRF-CEM was 5.01; in the assay on ADR5000 cell line [4], 4.92.
With `C=C(C)[C@@H]1CC[C@]2(COC(=O)CCC(=O)O[C@@H]3O[C@@H]4O[C@@]5(C)CC[C@H]6[C@H](C)CC[C@@H]([C@H]3C)[C@@]46OO5)CC[C@]3(C)[C@H](CC[C@@H]4[C@@]5(C)CC[C@H](OC(=O)CCC(=O)O[C@@H]6O[C@@H]7O[C@@]8(C)CC[C@H]9[C@H](C)CC[C@@H]([C@H]6C)[C@@]79OO8)C(C)(C)[C@@H]5CC[C@]43C)[C@@H]12`, the values for the pIC50 with CCRF-CEM and in the assay on ADR5000 cell line [4] were 4.37 and 4.38, respectively.
Taken in the same sequence, the figures for `C[C@@H]1CC[C@H]2[C@@H](C)C(=O)O[C@@H]3O[C@@]4(C)CC[C@@H]1[C@]32OO4` [ARTEMISININ] were 4.43 and 4.57.
As for `C[C@H]1[C@H](OC(=O)CCC(=O)O)O[C@@H]2O[C@@]3(C)CC[C@H]4[C@H](C)CC[C@@H]1[C@@]24OO3` [ARTESUNATE], the result in the assay on ADR5000 cell line [1], with ADR5000 cell line [5], in the assay with ADR5000 cell line [6] and in the assay with ADR5000 cell line [7] was Active. Besides, the pIC50 in the assay with CCRF-CEM is 5.74; with ADR5000 cell line [4], 5.92.
As for `C=C(C)[C@@H]1CC[C@]2(CO)CC[C@]3(C)[C@H](CC[C@@H]4[C@@]5(C)CC[C@H](O)C(C)(C)[C@@H]5CC[C@]43C)[C@@H]12` [BETULIN], the values for the pIC50 with CCRF-CEM and with ADR5000 cell line [4] were 4.29 and 4.25, respectively.
With `COc1cccc2c1C(=O)c1c(O)c3c(c(O)c1C2=O)C[C@@](O)(C(=O)CO)C[C@@H]3O[C@H]1C[C@H](N)[C@H](O)[C@H](C)O1` [DOXORUBICIN], the outcome in the assay on ADR5000 cell line [8] was inactive. Further, the negative-log IC50 (pIC50) with CCRF-CEM was 7.43; with ADR5000 cell line [4], below 5.28. Moreover, in the assay with ADR5000 cell line [9], the result was Active.
